In ChEMBL document CHEMBL5653631, “A Potent and Selective ULK1 Inhibitor Suppresses Autophagy and Sensitizes Cancer Cells to Nutrient Stress” (iScience, 2018):

Experiments:
[1] = target: Serine/threonine-protein kinase Nek4 (Homo sapiens) (UniProt P51957); assay: Inhibition of human recombinant NEK4 at 40 nM related to control ULK1
[2] = target: Casein kinase I isoform gamma-3 (Homo sapiens) (UniProt Q9Y6M4); assay: Inhibition of human recombinant CK1g3 at 40 nM related to control ULK1
[3] = target: T1, MAPK/MAK/MRK overlapping kinase (Homo sapiens) (UniProt Q9UQ07); assay: Inhibition of human recombinant MOK at 40 nM related to control ULK1
T1 sequence (whole entry): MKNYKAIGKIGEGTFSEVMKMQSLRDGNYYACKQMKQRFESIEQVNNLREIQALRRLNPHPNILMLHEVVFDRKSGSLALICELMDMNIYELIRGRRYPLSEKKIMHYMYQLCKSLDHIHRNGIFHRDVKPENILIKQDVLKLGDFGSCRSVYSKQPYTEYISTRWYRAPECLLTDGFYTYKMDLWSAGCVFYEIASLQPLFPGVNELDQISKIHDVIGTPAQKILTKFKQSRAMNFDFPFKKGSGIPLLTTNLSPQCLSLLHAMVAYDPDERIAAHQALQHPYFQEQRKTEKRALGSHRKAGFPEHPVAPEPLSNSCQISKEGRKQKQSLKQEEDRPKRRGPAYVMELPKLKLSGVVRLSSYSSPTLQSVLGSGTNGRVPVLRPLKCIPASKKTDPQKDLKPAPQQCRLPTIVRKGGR

[4] = target: Ribosomal protein S6 kinase alpha-6 (Homo sapiens) (UniProt Q9UK32); assay: Inhibition of human recombinant RSK4 at 40 nM related to control ULK1
[5] = target: Cyclin-dependent kinase 1 (Homo sapiens) (UniProt P06493); assay: Inhibition of human recombinant CDC2 at 500 nM in presence of ATP by radiometric assay relative to control
[6] = target: RAC-gamma serine/threonine-protein kinase (Homo sapiens) (UniProt Q9Y243); assay: Inhibition of human recombinant AKT3 at 500 nM in presence of ATP by radiometric assay relative to control
Outline: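 Panel of 327 recombinant human kinases in radiometric activity assays, each screened in duplicate at a single inhibitor concentration; percent activity remaining relative to vehicle control, percent inhibition taken as 100 minus activity remaining.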

[7] = target: T2, NUAK family SNF1-like kinase 2 (Homo sapiens) (UniProt Q9H093); assay: Inhibition of human recombinant NuaK2 at 500 nM related to control ULK1
T2 sequence (whole entry): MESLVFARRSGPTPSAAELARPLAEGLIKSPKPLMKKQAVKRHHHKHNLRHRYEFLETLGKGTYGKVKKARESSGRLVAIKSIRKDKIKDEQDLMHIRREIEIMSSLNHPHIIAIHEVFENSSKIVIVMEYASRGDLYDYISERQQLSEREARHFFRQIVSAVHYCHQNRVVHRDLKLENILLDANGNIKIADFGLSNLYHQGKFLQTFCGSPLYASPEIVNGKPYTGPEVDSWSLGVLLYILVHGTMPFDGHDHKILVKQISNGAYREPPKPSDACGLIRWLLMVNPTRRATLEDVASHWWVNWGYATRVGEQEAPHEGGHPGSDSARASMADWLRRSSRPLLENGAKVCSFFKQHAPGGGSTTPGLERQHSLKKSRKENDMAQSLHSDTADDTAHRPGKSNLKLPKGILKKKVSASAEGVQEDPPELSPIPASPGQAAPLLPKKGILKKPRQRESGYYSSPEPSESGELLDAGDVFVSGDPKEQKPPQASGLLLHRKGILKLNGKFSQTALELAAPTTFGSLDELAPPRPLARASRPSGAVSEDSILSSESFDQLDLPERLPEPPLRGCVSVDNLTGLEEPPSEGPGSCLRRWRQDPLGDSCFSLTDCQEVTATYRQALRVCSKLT

[8] = target: T3, Testis-specific serine/threonine-protein kinase 2 (Homo sapiens) (UniProt Q96PF2); assay: Inhibition of human recombinant TSSK2 at 500 nM related to control ULK1
T3 sequence (whole entry): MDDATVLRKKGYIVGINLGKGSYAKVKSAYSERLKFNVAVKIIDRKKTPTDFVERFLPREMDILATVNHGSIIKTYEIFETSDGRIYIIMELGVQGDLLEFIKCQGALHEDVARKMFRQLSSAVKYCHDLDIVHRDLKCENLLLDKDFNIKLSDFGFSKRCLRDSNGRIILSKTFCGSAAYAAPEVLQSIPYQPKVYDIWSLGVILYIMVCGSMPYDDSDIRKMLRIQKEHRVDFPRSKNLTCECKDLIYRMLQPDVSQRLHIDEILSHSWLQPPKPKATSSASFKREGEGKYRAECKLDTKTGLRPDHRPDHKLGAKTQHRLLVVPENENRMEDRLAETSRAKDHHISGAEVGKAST

[9] = target: cAMP-dependent protein kinase catalytic subunit alpha (Homo sapiens) (UniProt P17612); assay: Inhibition of human recombinant PKACalpha at 15 nM in presence of ATP by radiometric assay relative to control
[10] = target: Serine/threonine-protein kinase SIK1 (Homo sapiens) (UniProt P57059); assay: Inhibition of human recombinant SIK at 15 nM in presence of ATP by radiometric assay relative to control
[11] = target: Ephrin type-A receptor 5 (Homo sapiens) (UniProt P54756); assay: Inhibition of human recombinant EphA5 at 15 nM in presence of ATP by radiometric assay relative to control
[12] = target: Serine/threonine-protein kinase MAK (Homo sapiens) (UniProt P20794); assay: Inhibition of human recombinant MAK at 15 nM related to control ULK1
[13] = target: Serine/threonine-protein kinase SIK3 (Homo sapiens) (UniProt Q9Y2K2); assay: Inhibition of human recombinant QSK at 15 nM related to control ULK1
[14] = target: T4, Serine/threonine-protein kinase Nek2 (Homo sapiens) (UniProt P51955); assay: Inhibition of human recombinant NEK2 at 15 nM in presence of ATP by radiometric assay relative to control
T4 sequence (whole entry): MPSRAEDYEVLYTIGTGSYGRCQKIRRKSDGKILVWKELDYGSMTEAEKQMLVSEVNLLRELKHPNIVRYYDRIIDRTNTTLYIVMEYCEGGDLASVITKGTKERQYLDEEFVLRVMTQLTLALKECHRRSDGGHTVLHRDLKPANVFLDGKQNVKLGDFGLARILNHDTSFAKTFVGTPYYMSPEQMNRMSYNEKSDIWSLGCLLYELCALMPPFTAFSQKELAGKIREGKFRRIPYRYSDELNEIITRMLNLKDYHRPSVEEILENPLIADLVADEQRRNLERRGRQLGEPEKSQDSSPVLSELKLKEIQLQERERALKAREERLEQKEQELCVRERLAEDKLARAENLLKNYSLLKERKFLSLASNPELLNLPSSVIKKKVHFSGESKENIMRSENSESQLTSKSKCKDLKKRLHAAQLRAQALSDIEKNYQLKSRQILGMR

[15] = target: Ephrin type-A receptor 7 (Homo sapiens) (UniProt Q15375); assay: Inhibition of human recombinant EphA7 at 15 nM in presence of ATP by radiometric assay relative to control
Ephrin type-A receptor 7 (Homo sapiens), sequence (Q15375 28-998 limits assumed): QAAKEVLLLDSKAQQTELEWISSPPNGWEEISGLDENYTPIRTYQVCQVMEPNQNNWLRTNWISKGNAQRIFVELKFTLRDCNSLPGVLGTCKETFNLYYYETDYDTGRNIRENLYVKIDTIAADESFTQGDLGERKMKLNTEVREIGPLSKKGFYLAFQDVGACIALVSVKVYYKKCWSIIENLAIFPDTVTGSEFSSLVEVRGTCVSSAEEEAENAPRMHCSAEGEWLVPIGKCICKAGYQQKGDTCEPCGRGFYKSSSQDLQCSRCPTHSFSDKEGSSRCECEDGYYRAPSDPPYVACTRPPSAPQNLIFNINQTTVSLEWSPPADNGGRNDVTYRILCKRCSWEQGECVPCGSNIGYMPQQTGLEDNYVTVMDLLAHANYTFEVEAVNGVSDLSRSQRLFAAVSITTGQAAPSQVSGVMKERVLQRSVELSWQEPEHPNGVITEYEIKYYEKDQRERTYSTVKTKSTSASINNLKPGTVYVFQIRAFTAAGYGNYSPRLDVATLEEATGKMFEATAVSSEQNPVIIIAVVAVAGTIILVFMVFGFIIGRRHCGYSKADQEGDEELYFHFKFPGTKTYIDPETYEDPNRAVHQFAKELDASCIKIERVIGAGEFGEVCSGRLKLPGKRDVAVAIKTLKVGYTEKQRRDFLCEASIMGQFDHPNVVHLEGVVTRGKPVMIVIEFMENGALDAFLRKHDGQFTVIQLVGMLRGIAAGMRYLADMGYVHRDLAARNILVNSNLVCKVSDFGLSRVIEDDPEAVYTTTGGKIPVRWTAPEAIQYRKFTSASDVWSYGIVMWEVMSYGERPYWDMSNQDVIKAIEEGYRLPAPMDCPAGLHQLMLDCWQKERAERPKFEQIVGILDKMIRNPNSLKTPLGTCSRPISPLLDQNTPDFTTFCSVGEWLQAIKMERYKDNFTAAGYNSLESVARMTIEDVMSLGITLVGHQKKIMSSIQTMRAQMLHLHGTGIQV

Serine/threonine-protein kinase Nek4 (Homo sapiens), sequence (P51957 whole entry, looked up, canonical isoform): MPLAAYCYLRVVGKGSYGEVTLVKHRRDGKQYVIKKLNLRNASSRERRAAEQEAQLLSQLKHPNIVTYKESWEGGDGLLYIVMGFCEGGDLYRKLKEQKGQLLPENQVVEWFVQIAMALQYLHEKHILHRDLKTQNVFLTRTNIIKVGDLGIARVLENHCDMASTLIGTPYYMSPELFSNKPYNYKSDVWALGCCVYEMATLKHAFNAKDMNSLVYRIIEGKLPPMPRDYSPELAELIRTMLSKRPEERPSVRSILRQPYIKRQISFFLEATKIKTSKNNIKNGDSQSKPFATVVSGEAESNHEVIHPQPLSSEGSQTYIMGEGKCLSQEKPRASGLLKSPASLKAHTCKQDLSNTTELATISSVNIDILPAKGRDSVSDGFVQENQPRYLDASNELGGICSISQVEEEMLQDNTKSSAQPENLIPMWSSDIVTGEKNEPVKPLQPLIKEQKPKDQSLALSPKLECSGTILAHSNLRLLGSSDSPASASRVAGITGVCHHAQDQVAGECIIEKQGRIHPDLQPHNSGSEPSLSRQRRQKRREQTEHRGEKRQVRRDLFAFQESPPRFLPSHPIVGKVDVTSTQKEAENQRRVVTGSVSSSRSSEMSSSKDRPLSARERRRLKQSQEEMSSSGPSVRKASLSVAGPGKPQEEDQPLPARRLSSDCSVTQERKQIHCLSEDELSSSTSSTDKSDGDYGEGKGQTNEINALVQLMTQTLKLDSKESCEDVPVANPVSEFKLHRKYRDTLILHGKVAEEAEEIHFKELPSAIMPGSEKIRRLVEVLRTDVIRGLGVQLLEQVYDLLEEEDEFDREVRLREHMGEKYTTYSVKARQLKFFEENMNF
Serine/threonine-protein kinase MAK (Homo sapiens), sequence (P20794 whole entry, looked up): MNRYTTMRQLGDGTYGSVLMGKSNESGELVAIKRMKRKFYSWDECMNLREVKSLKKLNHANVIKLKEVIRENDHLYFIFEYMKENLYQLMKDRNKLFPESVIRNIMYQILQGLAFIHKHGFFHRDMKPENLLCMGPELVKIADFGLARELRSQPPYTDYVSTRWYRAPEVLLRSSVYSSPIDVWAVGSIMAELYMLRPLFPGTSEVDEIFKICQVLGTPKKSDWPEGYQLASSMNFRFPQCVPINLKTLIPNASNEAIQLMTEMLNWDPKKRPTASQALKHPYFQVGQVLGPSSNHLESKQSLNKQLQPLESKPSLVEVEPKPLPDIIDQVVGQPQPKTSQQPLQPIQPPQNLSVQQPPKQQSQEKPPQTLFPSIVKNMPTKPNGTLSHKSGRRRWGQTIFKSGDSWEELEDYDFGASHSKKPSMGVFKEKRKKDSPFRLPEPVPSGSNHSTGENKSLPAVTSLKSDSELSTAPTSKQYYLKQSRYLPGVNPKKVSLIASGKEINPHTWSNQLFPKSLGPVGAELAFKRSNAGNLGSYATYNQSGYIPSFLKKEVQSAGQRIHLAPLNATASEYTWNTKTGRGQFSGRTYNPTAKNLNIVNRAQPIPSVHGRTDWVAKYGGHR
RAC-gamma serine/threonine-protein kinase (Homo sapiens), sequence (Q9Y243 whole entry): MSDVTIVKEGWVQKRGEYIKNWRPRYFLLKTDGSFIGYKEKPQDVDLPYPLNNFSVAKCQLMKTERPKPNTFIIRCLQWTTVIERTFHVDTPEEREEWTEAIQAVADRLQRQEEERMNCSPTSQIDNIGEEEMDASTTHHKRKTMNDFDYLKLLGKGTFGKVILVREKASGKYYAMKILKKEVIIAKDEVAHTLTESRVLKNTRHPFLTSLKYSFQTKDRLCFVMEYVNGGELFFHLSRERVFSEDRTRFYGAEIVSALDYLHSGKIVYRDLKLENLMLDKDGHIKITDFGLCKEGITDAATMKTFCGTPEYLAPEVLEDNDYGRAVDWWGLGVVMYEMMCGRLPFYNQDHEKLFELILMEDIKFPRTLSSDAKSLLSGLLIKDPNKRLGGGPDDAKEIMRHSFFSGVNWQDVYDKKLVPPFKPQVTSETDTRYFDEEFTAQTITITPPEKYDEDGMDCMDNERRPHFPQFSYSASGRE
Ribosomal protein S6 kinase alpha-6 (Homo sapiens), sequence (Q9UK32 whole entry): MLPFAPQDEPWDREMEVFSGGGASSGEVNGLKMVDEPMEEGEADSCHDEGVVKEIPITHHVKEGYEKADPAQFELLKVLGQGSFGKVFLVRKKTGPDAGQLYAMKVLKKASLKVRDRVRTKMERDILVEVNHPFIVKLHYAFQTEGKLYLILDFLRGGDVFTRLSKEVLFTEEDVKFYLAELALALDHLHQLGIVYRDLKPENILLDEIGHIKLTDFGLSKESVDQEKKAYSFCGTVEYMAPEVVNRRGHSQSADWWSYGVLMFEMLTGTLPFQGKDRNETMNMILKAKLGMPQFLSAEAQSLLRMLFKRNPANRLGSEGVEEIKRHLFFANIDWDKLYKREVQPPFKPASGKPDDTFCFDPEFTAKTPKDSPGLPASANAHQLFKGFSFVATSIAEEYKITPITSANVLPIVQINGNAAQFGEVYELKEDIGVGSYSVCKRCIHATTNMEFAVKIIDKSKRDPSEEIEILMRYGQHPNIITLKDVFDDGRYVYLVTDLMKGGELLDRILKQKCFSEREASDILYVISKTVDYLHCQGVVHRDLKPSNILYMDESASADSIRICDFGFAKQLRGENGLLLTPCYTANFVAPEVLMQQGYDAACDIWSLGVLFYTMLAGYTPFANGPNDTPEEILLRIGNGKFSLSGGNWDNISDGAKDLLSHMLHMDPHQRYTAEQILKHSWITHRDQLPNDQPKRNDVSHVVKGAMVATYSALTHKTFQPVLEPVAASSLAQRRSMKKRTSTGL
Serine/threonine-protein kinase SIK1 (Homo sapiens), sequence (P57059 whole entry): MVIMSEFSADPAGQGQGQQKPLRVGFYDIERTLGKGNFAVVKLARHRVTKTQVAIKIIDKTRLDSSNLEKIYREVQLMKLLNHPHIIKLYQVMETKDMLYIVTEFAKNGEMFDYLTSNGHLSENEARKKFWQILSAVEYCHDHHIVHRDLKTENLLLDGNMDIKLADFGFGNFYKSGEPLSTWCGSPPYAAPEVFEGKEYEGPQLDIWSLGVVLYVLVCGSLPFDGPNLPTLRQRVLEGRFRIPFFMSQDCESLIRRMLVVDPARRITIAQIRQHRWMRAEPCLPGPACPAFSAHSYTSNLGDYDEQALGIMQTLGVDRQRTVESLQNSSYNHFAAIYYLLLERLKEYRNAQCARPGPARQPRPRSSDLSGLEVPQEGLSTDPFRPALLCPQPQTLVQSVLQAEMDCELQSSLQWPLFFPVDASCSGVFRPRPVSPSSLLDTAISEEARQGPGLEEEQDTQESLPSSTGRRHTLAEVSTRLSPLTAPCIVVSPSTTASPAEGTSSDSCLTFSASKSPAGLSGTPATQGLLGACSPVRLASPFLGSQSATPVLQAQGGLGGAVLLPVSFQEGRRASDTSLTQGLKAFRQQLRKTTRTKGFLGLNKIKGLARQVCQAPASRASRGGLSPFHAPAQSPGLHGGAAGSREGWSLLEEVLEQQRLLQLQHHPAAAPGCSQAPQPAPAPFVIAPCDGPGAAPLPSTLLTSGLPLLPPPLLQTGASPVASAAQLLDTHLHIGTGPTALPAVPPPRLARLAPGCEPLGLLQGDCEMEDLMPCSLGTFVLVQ
Cyclin-dependent kinase 1 (Homo sapiens), sequence (P06493 whole entry, looked up): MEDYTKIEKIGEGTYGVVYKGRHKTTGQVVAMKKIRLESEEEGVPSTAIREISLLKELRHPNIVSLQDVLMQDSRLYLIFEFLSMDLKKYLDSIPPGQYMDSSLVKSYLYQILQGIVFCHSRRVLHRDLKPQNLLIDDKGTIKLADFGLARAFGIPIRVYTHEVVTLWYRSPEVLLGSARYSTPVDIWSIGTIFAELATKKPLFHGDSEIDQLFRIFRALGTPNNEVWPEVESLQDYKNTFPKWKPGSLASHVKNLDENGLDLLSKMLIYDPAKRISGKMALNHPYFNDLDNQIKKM

Question: `O=C(N[C@@H](C1CC1)C(F)(F)F)c1cc(-c2cnn3cc(-c4ccc(F)cc4)cnc23)cs1` was tested. Which fold change (FC) [1] did it give?
Answer: The fold change (FC) was 0.05.

Question: And the fold change (FC) [2]?
Answer: The fold change (FC) was 0.05.

Question: And the fold change (FC) [3]?
Answer: Its fold change (FC) is 0.

Question: And the fold change (FC) [4]?
Answer: The fold change (FC) was 0.

Question: What does the source list for `CNC(=O)c1ccccc1Oc1nc(Nc2cc(OC)c(OC)c(OC)c2)ncc1Br`?
Answer: inhibition [5]: 30%; inhibition [6]: 5%; fold change (FC) [7]: 0.86; fold change (FC) [8]: 0.03

Question: `CC(C)[C@H](NC(=O)c1cc(-c2cnn3cc(-c4ccc(OCCN5CCCCC5)cc4)cnc23)cs1)C(F)(F)F` was tested. Which inhibition [9] did it give?
Answer: Its inhibition is 0%.

Question: What about the inhibition [10] of the same molecule?
Answer: Its inhibition is 74%.

Question: What about the inhibition [11] of the same molecule?
Answer: The inhibition was 0%.

Question: And the fold change (FC) [12]?
Answer: Its fold change (FC) is 0.06.

Question: What about the fold change (FC) [13] of the same molecule?
Answer: Its fold change (FC) is 0.98.

Question: And the inhibition [14]?
Answer: Its inhibition is 12%.

Question: And the inhibition [15]?
Answer: The inhibition was 0%.
